Source: PubChem
Shown is part of a subset that was picked to be rich in hits.
Calb biofilm kill: mixtures killing C. albicans biofilm; C. albicans biofilm persisters + clotrimazole, fluorescence viability; primary screen in compound mixtures of four per well; inhibition, % at 7.6 µM; hit rate 0.02% among 120,000; AID 1242;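 active = inhibition above 30.3% in the primary screen of four-compound pools, then above 30% when the compound was retested; inconclusive = passed the primary limit but could not be retested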;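 note: compounds exposed to preformed 24 h biofilms for 48 h; 0% = untreated biofilm control and 100% = clotrimazole plus chlorhexidine kill blank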
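System: C. albicans CAF4-2 wild-type biofilms; Medium: RPMI/MOPS medium, pH 7.0; Reagent: Clotrimazole, 50 µg/mL; Times: biofilm formation 24 h, compound exposure 48 h, 37 °C; Detection: 2-h Alamar Blue fluorescence, 535/590 nm excitation/emission; Evaluation: percent inhibition of biofilm viability.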
ROMK primary: modulates human ROMK potassium channel activity; P48048; Tet-inducible ROMK, thallium flux fluorescence; actives lie on both sides; B-score at 10 µM; hit rate 2% among 130,000; AID 1918;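 active = signal ratio slope over the read window, or its plate-corrected B-score, at least 3 SD from the plate mean, either direction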;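 note: B-score of the F/F0 ratio slope over 7 to 12 s after thallium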
Target sequence (P48048 whole entry, looked up): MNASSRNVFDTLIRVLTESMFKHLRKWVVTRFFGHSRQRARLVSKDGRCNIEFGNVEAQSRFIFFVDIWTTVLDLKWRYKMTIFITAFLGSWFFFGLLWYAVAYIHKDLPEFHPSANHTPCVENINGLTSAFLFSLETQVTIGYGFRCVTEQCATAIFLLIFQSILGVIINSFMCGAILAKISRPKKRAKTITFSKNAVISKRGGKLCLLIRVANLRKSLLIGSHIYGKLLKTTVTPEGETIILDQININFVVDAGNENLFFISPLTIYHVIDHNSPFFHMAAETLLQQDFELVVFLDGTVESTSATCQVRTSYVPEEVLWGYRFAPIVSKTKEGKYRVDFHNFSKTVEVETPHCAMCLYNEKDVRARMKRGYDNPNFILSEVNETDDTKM
ROMK hit retest: confirmation of human ROMK potassium channel modulators; shares compounds with ROMK primary; hit rate 54% among 3,000; ROMK thallium flux, fluorescence ratio; hits give low values; normalized thallium flux (F/F0 slope) at 10 µM; AID 1917;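 active = Flux at 10 µM at least 3 SD below or above vehicle control mean in one or both replicates; inconclusive = no clear call, values can overlap the other calls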
* marks the source's active call; other numbers are inactive results; u = inconclusive; x = not tested or not shown.

SMILES	Calb biofilm kill	ROMK primary	others
CCC(C)c1ccccc1NC(=O)C(C)N(C)Cc1cccc(OC)c1 (stereo unspecified)	5.4	0.0983
O=C(NCc1cccnc1)/C(=C\c1ccc(-c2cccc(Cl)c2)o1)S(=O)(=O)c1ccccc1	20.2	-4.79*	ROMK hit retest=0.0501*
O=C1NC(=Nc2ccc(O)cc2)S/C1=C/c1ccco1	6.6	-0.0221
CCOc1ccc(N2C(=O)CC(Sc3nc(C)cc(C)n3)C2=O)cc1 (stereo unspecified)	x	0.0668
CCCc1cc(NC(=O)CCl)n(-c2ccccc2)n1	9.7	-0.218
COc1ccc(F)cc1S(=O)(=O)NCc1ccccc1	6.7	x
COCCOC(=O)c1c(C)oc2ccc(NS(=O)(=O)c3ccc(C)cc3)cc12	22.7	-1.29
N=c1sccn1CC(=O)N1N=C(c2ccc(Cl)cc2)CC1c1ccco1 (stereo unspecified)	-0.8	-3.18*	ROMK hit retest=0.0641*
Cn1cc(CN2CCN(c3ccccc3)CC2)c2ccccc21	x	-5.18*	ROMK hit retest=0.0562*
Nc1nc(-c2ccc(F)cc2)cc(C(F)(F)F)n1	x	-0.111
O=C1CC(/C=C/c2cccnc2)=Nc2ccccc2N1	9.5	0.819
O=S(=O)(Nc1nc2ccccc2nc1Nc1ccc(N2CCOCC2)cc1)c1cc(Cl)ccc1Cl	13.3	x	ROMK hit retest=0.0571*
O=c1c2ccccc2nc(SCc2nc3ccccc3s2)n1CCCO	15.1	x
Cc1cccc(N2C(=O)c3cccc4c(N5CCCCC5)c([N+](=O)[O-])cc(c34)C2=O)c1C	13.4	1.58
Cc1cc(Cl)c(S(=O)(=O)N2CCN(c3ccc(F)cc3)CC2)cc1OCC(=O)NC1CCCCC1	x	-4.3*	ROMK hit retest=0.0625*
O=C(/C=C\c1ccco1)Nc1ccc(N2CCN(C(=O)c3ccccc3)CC2)cc1	10.6	-0.119
N#C/C(=C/c1ccccc1[N+](=O)[O-])C(=O)NCc1ccco1	21.8	-2.39*	ROMK hit retest=0.045*
CC(=O)Nc1ccc(NC(=O)C2CCN(C(=O)c3cccs3)CC2)cc1	19.2	0
COC(=O)CN1C(=O)COc2ccc(Cl)cc21	12.2	0.598
Cc1nn(-c2c(Cl)cc(Cl)cc2Cl)c(=O)c2ccccc12	x	-0.216
COc1ccccc1N(CC(=O)N(CC(C)C)CC(C)C)S(=O)(=O)c1cccs1	9.5	-4.14*	ROMK hit retest=0.0667*
COC1=C(N)C(=O)c2nc(-c3nc(C(=O)O)c(C)c(-c4ccc(OC)c(OC)c4O)c3N)ccc2C1=O	25.7	x	ROMK hit retest=0.0575*
O=C(Oc1ccccc1-c1nnco1)c1ccc(Cl)cc1	x	-1.55
Cc1ccc(S(=O)(=O)N2CCN(S(=O)(=O)c3ccc(C)cc3)C3OCCOC32)cc1 (stereo unspecified)	x	-0.00263
COC(=O)c1[nH]c2cc(C)ccc2c1NC(=O)CN1CCCc2ccccc21	x	-0.705
SMILES	Calb biofilm kill	ROMK primary	others
Cc1cc(OCCN2CCCCCC2)ccc1[N+](=O)[O-]	18.3	x
CC(=O)N1CCc2cc(Br)cc(S(=O)(=O)NCc3ccccn3)c21	x	-7.42*	ROMK hit retest=0.0851
CCc1cc(=O)oc2cc(C)cc(OCC(C)=O)c12	2.6	x
CC(C)C(=O)N1CCC(c2nc(-c3ccc(S(=O)(=O)N4CCN(C)CC4)cc3)no2)CC1	0.4	0.0445	ROMK hit retest=0.0903
CCCN1C(=O)/C(=C/c2c(NCCCOC(C)C)nc3c(C)cccn3c2=O)SC1=S	x	x	ROMK hit retest=0.0546*
CC(C)(C)OC(=O)C(Cl)(C(=O)OC(C)(C)C)c1ccc2nnnn2n1	37.5	-3.63	ROMK hit retest=0.0643*
CCN(Cc1cc(=O)n2ccsc2n1)Cc1nc2cc(OC)c(OC)cc2c(=O)[nH]1	19.9	x
COc1cc2c(cc1OC)CN(c1nc(-c3cccnc3)nc3ccccc13)CC2	15.9	-0.162	ROMK hit retest=0.08
COc1cc(/C=C/[N+](=O)[O-])ccc1OCc1cccc(C(=O)O)c1	4.1	-6.02*	ROMK hit retest=0.0369*
Cc1ccc(S(=O)(=O)CC(CN2CCCCC2)N2CCCCC2)cc1 (stereo unspecified)	6.8	-0.671
NC(=O)c1c(NC(=O)CSc2nnc(Cc3ccccc3)n2Cc2ccco2)sc2c1CCC2	x	-3.73*	ROMK hit retest=0.0528*
Cc1ccc(CC(=O)NCc2ccc(F)cc2)cc1	13.0	4.4*	ROMK hit retest=0.0943
CC(C)c1nnc(NC(=O)C2CCN(S(=O)(=O)c3ccc(-n4cnnn4)cc3)CC2)s1	9.2	-0.0628
O=C(CSc1nncs1)NC(=O)NCc1ccccc1	x	0.14
CC(O)CNC(=S)Nc1ccccc1 (stereo unspecified)	15.5	x
CCc1ccc(S(=O)(=O)NCCc2cn3ccccc3n2)s1	x	-0.937
CC1(C)CC(NC(=O)CCC2CCCC2)CC(C)(C)N1	x	0.0514
CCCc1ccc2c(N)c(C#N)sc2n1	x	1.03
O=C(COC(=O)CCc1ccccc1)NC(c1ccccc1)c1ccccc1	8.2	x
Cc1ccc(CC(=O)N2CCOCC2)cc1	x	0.29
Cc1nnc(NC(=O)CSc2n[nH]c(-c3ccccc3)n2)s1	14.5	-0.272
CC(=O)c1ccc(N2CCN(C(=O)c3cc4c(-c5ccccc5F)nn(C)c4s3)CC2)cc1	x	x	ROMK hit retest=0.0617*
CC(O)c1nc2ccccc2n1CCOc1ccccc1 (stereo unspecified)	7.0	-1.22
CCOC(=O)c1c(CSC(=N)N)n(-c2ccc(Br)cc2)c2cc(Br)c(OC(C)=O)cc12	18.4	-5.21*	ROMK hit retest=0.0451*
Cc1ccccc1Cc1c(C)nc2c(C(=O)N3CCN(Cc4ccc5c(c4)OCO5)CC3)cnn2c1C	x	-5.29*
SMILES	Calb biofilm kill	ROMK primary	others
C/C(=N\Nc1cccc(Cl)c1)C1(C)N(O)C(C)(C)C(c2ccco2)=[N+]1[O-] (stereo unspecified)	15.4	x
Cc1cc(C)n(/C(=C\N(C)C)C(=O)c2ccc(Cl)cc2)n1	8.3	0.68
Cc1ccc(C)c2sc(NC(=O)c3ccc(N4CCCCC4)c([N+](=O)[O-])c3)nc12	x	1.2
COc1cccc(NC(=O)CNC(=O)c2ccc([N+](=O)[O-])cc2)c1	21.8	x
CCC(c1nnnn1C(C)(C)CC)N(CCN1CCOCC1)Cc1cc2cc(C)ccc2[nH]c1=O (stereo unspecified)	x	-4.79*	ROMK hit retest=u
COc1cc2cc(C(c3nnnn3C(C)(C)C)N3CCc4ccccc4C3)c(=O)[nH]c2cc1OC (stereo unspecified)	x	-3.62*	ROMK hit retest=u
CC(=O)C(Sc1ncnc2c1nnn2-c1ccc(F)cc1)C(=O)N(C)C (stereo unspecified)	x	x	ROMK hit retest=0.0731
CCC(NC(=O)Nc1nccs1)(C(F)(F)F)C(F)(F)F	x	-0.0106
C=CCOC(=O)C1=C(C)N=C2SCCC(=O)N2C1/C=C/c1ccccc1 (stereo unspecified)	5.4	-0.858
CC1(C)NC(=O)N(CCOc2ccc([N+](=O)[O-])cc2)C1=O	-1.8	-0.467
CCOC(=O)c1sc(=NC(=O)COc2ccccc2)n(C)c1C	19.0	-0.442
COc1ccccc1S(=O)(=O)Cc1ccc(C(=O)NC2CCCCC2)o1	x	x	ROMK hit retest=0.083
CCCCCc1ccc(OCCC[n+]2ccccc2)c(CCCCC)c1	3.6	x	ROMK hit retest=0.0602*
COc1cccc(-c2cc(C(=O)Nc3cccnc3)no2)c1	x	5.87*	ROMK hit retest=0.0888
O=C1NN(c2ccc(Cl)cc2)C(=O)/C1=C\c1ccc(-c2cccc(C(=O)O)c2)o1	19.5	0.106
COCCCN1C(=O)C(=O)/C(=C(/O)c2ccc(OC)cc2)C12C(=O)N(C)c1ccccc12 (stereo unspecified)	16.9	0.194
O=c1c2ccccc2nc(-c2ccc(Cl)c(Cl)c2)n1O	x	1.71
COc1ccc(-c2cc(C(F)(F)F)nc(S(C)(=O)=O)n2)cc1	x	-4.23*	ROMK hit retest=0.0552*
CC(=O)N/N=C(\C)CC(=O)Nc1cccc2c1CCCC2	24.4	0.117
Cn1cc([N+](=O)[O-])c(C(=O)NCc2cc3cc(Cl)ccc3[nH]2)n1	7.5	3.36*	ROMK hit retest=0.0924
S=c1nccc(-c2ccc3c(c2)CCO3)[nH]1	22.9	0.206
CC1(C)CC(/C=C/c2ccccc2)=Nc2ccccc2N1	1.7	x	ROMK hit retest=0.036*
